Measurements taken from ChEMBL document CHEMBL6071149, “Synthesis and photo-induced anticancer activity of new 2-phenylethenyl-1H-benzo[e]indole dyes” (Eur J Med Chem, 2024).
pEC50: −log10 of the molar value. Activity calls are given as the source filed them. No cut-off for these calls is given here.

Key:
G-361 [1] = assay: Cytotoxicity against human G361 cells under dark condition measured after 24 hrs by MTT assay; assay type: functional, cell-based; details: G-361, 24 h
How it was run: (§1)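 Cells grown in phenol red-free DMEM with 10 % FBS, penicillin/streptomycin, 37 °C, 5 % CO₂. Compound added 24 h after plating and incubated 4 h. Irradiated cells received 414 nm LED light at 20 mW/cm², 10 J/cm², then were incubated 20 h or 68 h more. Dark plates were run in parallel without irradiation. MTT was added for 4 h, formazan dissolved in 10 % SDS, absorbance read at 570 nm. EC50 ± SD.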

[2] = Cytotoxicity against ARN-8 cells-derived from human A375 cells pretreated for 4 hrs followed by light irradiation of 10 J/cm2 at 414 nm measured after 20 hrs by MTT assay; assay type: functional, cell-based; details: ARN-8 cell, light or radiation study; how it was run: as §1
[3] = Selectivity ratio of EC50 for human G361 cells under dark condition measured after 72 hrs by MTT assay to EC50 for human G361 cells pretreated for 4 hrs followed by light irradiation of 10 J/cm2 at 414 nm measured after 68 hrs by MTT assay; assay type: functional
How it was run: (§2)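 Ratio of dark EC50 to EC50 after 414 nm irradiation (10 J/cm²). MTT read-out; compound exposure 4 h before irradiation. Each dark value is paired with the matching post-irradiation incubation (20 h or 68 h).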

G-361 [4] = assay: Induction of oxidative stress in human G361 cells assessed as increase in HO-1 level upto 4 uM under dark condition by immunoblot analysis; assay type: functional, cell-based
G-361 [5] = assay: Cytotoxicity against human G361 cells pretreated for 4 hrs followed by light irradiation of 10 J/cm2 at 414 nm measured after 68 hrs by MTT assay; assay type: functional, cell-based; details: G-361, light or radiation study; how it was run: as §1
G-361 [6] = assay: Cytotoxicity against human G361 cells pretreated for 4 hrs followed by light irradiation of 10 J/cm2 at 414 nm measured after 20 hrs by MTT assay; assay type: functional, cell-based; details: G-361, light or radiation study; how it was run: as §1
ARN-8 cell [7] = assay: Induction of apoptosis in human ARN-8 cells-derived from human A375 cells assessed as increase in cleaved pro-caspase-9 level upto 4 uM pretreated for 4 hrs followed by light irradiation of 10 J/cm2 at 414 nm measured after 20 hrs by Western blot analysis; assay type: functional, cell-based; details: time 24.0 hrs
How it was run: (§3)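 Compound exposure 4 h, then 414 nm irradiation, then 20 h further incubation. Lysates made in RIPA buffer, separated by SDS-PAGE and blotted to nitrocellulose. Primary antibodies in TBS with 4 % BSA and 0.1 % Tween 20, incubated overnight. Peroxidase secondary antibody with chemiluminescent detection. GAPDH served as loading control.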

[8] = Induction of singlet oxygen generation in aqueous solution at 5 uM at light irradiation of 10 J/cm2; assay type: functional
How it was run: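 Water solutions of compound mixed with SOSG, DHR123 or HPF probe, each at a final 5 µM, without cells or medium. Irradiated with blue light at 10 J/cm² and fluorescence read immediately at 490/525 nm.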

G-361 [9] = assay: Induction of DNA damage in human G361 cells assessed as increase in H2AX phosphorylation at Ser139 at 0.5 to 1 uM pretreated for 4 hrs followed by light irradiation of upto 10 J/cm2 at 414 nm measured after 20 hrs by Western blot analysis; assay type: functional, cell-based; details: dose 0.5-1 µM, time 24.0 hrs; how it was run: as §3
ARN-8 cell [10] = assay: Induction of DNA damage in human ARN-8 cells-derived from human A375 cells assessed as increase in H2AX phosphorylation at Ser139 at 0.5 to 1 uM pretreated for 4 hrs followed by light irradiation of upto 10 J/cm2 at 414 nm measured after 20 hrs by Western blot analysis; assay type: functional, cell-based; details: dose 0.5-1 µM, time 24.0 hrs; how it was run: as §3
[11] = Selectivity ratio of EC50 for human BJ cells under dark condition measured after 72 hrs by MTT assay to EC50 for human G361 cells pretreated for 4 hrs followed by light irradiation of 10 J/cm2 at 414 nm measured after 68 hrs by MTT assay; assay type: functional; how it was run: as §2
[12] = Cytotoxicity against ARN-8 cells-derived from human A375 cells pretreated for 4 hrs followed by light irradiation of 10 J/cm2 at 414 nm measured after 68 hrs by MTT assay; assay type: functional, cell-based; details: ARN-8 cell, light or radiation study; how it was run: as §1
G-361 [13] = assay: (§4) Induction of ROS production in human G361 cells assessed as increase in hydroxyl radical production upto 4 uM pretreated for 4 hrs followed by replacement of medium containing probe without compound for 30 mins and subsequent light irradiation of 5 to 10 J/cm2 measured immediately by DHR-123 probe based analysis; assay type: functional, cell-based
How it was run: (§5)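 Compound exposure 4 h, then medium replaced with PBS containing 5 µM DHR123 probe for 30 min. Probe removed, cells in PBS irradiated at 5 or 10 J/cm², dark samples in parallel. Fluorescence read immediately at 490/525 nm.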

[14] = (§6) Selectivity ratio of EC50 for human G361 cells under dark condition measured after 24 hrs by MTT assay to EC50 for human G361 cells pretreated for 4 hrs followed by light irradiation of 10 J/cm2 at 414 nm measured after 20 hrs by MTT assay; assay type: functional; how it was run: as §2
G-361 [15] = assay: Induction of apoptosis in human G361 cells assessed as decrease in Bcl-2 level upto 4 uM pretreated for 4 hrs followed by light irradiation of 10 J/cm2 at 414 nm measured after 20 hrs by Western blot analysis; assay type: functional, cell-based; details: time 24.0 hrs; how it was run: as §3
ARN-8 cell [16] = assay: Induction of ROS production in human ARN-8 cells-derived from human A375 cells pretreated for 4 hrs followed by light irradiation of 5 to 10 J/cm2 measured immediately by CM-H2DCFA probe based analysis; assay type: functional; details: dose <= 4.0 µM
How it was run: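 Cells loaded next day with 5 µM CM-H₂DCFDA for 30 min, then placed in prewarmed PBS with 5 mM glucose. Compound exposure 4 h, followed by 414 nm irradiation at 5 or 10 J/cm²; dark samples run in parallel. Fluorescence read immediately at 492/530 nm. NAC (5 mM) pretreatment for 10 min gave negative controls. RFU normalised to untreated dark control.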

ARN-8 cell [17] = assay: Induction of apoptosis in human ARN-8 cells-derived from human A375 cells assessed as increase in cleaved PARP-1 level upto 4 uM pretreated for 4 hrs followed by light irradiation of 10 J/cm2 at 414 nm measured after 20 hrs by Western blot analysis; assay type: functional, cell-based; details: time 24.0 hrs; how it was run: as §3
G-361 [18] = assay: Cytotoxicity against human G361 cells under dark condition measured after 72 hrs by MTT assay; assay type: functional, cell-based; details: G-361, 72 h; how it was run: as §1
ARN-8 cell [19] = assay: as §4, with “ARN-8 cells-derived from human A375” for “G361”, “singlet oxygen level” for “hydroxyl radical production”; assay type: functional; how it was run: as §5
[20] = as §6, with “ARN-8 cells-derived from human A375” for “G361”; assay type: functional, ARN-8 cell; how it was run: as §2
ARN-8 cell [21] = assay: Induction of cell cycle arrest in human ARN-8 cells-derived from human A375 cells transfected with p53-responsive beta-galactosidase assessed as increase in p53 activation upto 4 uM pretreated for 4 hrs followed by light irradiation of 10 J/cm2 at 414 nm measured after 20 hrs by fluorescence based assay; assay type: functional; details: time 24.0 hrs
How it was run: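 ARN8 cells stably carrying the p53-responsive pRGΔfoslacZ reporter. Increasing compound concentrations for 4 h, then 414 nm irradiation at 2.5, 5, 7.5 or 10 J/cm², then 20 h further incubation. Cells lysed in 0.3 % Triton X-100. After 10 min, 4-methylumbelliferyl β-D-galactopyranoside added at a final 80 µM for 1 h. Fluorescence read at […].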

COc1ccc(/C=C/C2=Nc3ccc4ccccc4c3C2(C)C)cc1[N+](=O)[O-]
pEC50 (G-361 [1]): 5.05
pEC50 [2]: 6.30
Ratio EC50 [3]: >28
Activity (G-361 [4]): Active
pEC50 (G-361 [5]): 6.70
pEC50 (G-361 [6]): 6.22
Activity (ARN-8 cell [7]): Active
Activity [8]: inactive
Activity (G-361 [9]): Active
Activity (ARN-8 cell [10]): Active
Ratio EC50 [11]: >40
pEC50 [12]: 6.70
Activity (G-361 [13]): Active
Ratio EC50 [14]: >=15
Activity (G-361 [15]): Active
Activity (ARN-8 cell [16]): Dose-Dependent Effect
Activity (ARN-8 cell [17]): Active
pEC50 (G-361 [18]): 5.25
Activity (ARN-8 cell [19]): inactive
Ratio EC50 [20]: >=15
Activity (ARN-8 cell [21]): Active
